Screening results from PubChem BioAssay.
MT1-MMP act inh – blockers of MT1-MMP proenzyme processing, primary screen, HT1080 RFP-PRO-GFP cells, GFP/RFP fluorescence; Matrix metalloproteinase-14 (Homo sapiens), P50281; GFP/RFP ratio fluorescence, overnight; percent of plate control window, DMSO zero; GFP/RFP ratio change, % at 20 µM; actives 0.061% (n = 360,000);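 active = GFP/RFP ratio change of at least 30% with cell ATP level not reduced by more than half and red fluorescence within 50% of control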
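Test system: HT1080 cells expressing an RFP-PRO-GFP fluorescent reporter construct / Compound dosing: single-point 20 µM compound, 1% DMSO / Schedule: cells overnight before dosing, compound overnight, 37 °C, 5% CO2 / Evaluation: GFP/RFP fluorescence ratio / Control set: DMSO and RFP-L50D-GFP cell wells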
SKN-1 block – suppressors of acrylamide-induced Pgst-4::GFP reporter in worms, primary screen, SKN-1 inhibitor project, whole organism, uHTS, GFP/RFP fluorescence ratio, strain VP596; actives 0.49% (n = 360,000); AID 624304, 2012; inhibition, % at 21.8 µM; C. elegans VP596 Pgst-4::GFP/RFP ratio, 24 h;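 active = interference check ratio from 0.5 to 1.5 plus GFP to RFP signal ratio inhibition reaching or exceeding a fixed threshold, cut at about 30% in these data, passing the limit was not always enough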
Tn7 DDE FP – inhibitors of Tn7 peptide binding to fibrin DD(E), primary screen, biochemical, fluorescence polarization, human fibrin, Tn7 probe. Fibrinogen beta chain (Homo sapiens), P02675. FP displacement of FITC-Tn7 peptide from fibrin DD(E); 0% = median of compound wells per plate. inhibition, % at 8.3 µM. actives 0.13% (n = 370,000). AID 720508, 2013;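 active = inhibition above the mean of compounds falling within the control limits plus 3 SD of them, cut at about 14% in these data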;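 also: 0% = plate median of compound wells and 100% = 10 µM Aha-Tn7 peptide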
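Assay system: human fibrin DD(E) protein / Input: 2 µM fibrin DD(E) / Benchmarks: high control of 10 µM Aha-Tn7 peptide / Measured by: fluorescence polarization of the labelled Tn7 tracer / Medium: Tris buffer with calcium and detergent, pH 7.8 / Timing: 10 min compound pre-incubation, 3 h probe incubation at room temperature / Repeats: one replicate per compound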
DAGLB inhibitor – DAGLB lipase inhibitors, primary screen, biochemical, fluorescence, HTS | Diacylglycerol lipase-beta (Homo sapiens), Q8NCG7 | actives 0.059% (n = 340,000) | HEK293T DAGLB membrane lysate, EnzChek fluorogenic substrate | AID 504411, 2011 | inhibition, % at 5.17 µM; in the data active = inhibition above about 34%;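 also: 0% = enzyme with vehicle and 100% = wells lacking enzyme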
Target sequence (Q8NCG7 whole entry, looked up): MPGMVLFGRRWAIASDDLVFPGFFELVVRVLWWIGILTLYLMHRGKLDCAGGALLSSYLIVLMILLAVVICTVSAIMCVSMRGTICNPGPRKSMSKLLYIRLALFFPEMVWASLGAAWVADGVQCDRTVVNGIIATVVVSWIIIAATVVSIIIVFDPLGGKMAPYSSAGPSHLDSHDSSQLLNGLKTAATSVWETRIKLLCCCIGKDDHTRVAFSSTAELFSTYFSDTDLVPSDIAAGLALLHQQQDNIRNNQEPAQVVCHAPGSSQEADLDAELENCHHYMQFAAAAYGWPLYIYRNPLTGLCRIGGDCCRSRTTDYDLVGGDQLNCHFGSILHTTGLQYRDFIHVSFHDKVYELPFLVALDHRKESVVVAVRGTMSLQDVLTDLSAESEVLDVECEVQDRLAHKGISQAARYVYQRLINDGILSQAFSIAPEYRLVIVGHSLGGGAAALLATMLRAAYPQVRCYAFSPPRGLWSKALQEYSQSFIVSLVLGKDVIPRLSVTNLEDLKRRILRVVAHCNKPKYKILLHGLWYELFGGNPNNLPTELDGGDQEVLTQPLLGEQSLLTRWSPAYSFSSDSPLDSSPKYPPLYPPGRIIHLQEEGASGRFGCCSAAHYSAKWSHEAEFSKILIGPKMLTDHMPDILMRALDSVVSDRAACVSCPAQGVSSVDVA
PolyA inhibitor – polyadenylation inhibitors in yeast reporter cells, primary screen, luminescence, S. cerevisiae; activity score, % at 12 µM; actives 0.02% (n = 300,000); S. cerevisiae SKY197-pL101 polyadenylation reporter, beta-gal luminescence; efflux-impaired pdr1/pdr3 knockout yeast; score 100 = 6 SD above DMSO; AID 1875, 2009;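 active = lowest replicate activity score at least 50, where 100 means six control SD above control mean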;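 also: yeast exposed to compound for 9 h at 30 °C; higher score means more reporter readthrough which indicates perturbed polyadenylation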
DDE Tn6 FP inh – inhibitors of Tn6 peptide binding to fibrin DD(E), primary screen, biochemical, fluorescence polarization, human fibrin, Tn6 probe; Fibrinogen beta chain (Homo sapiens), P02675; Fibrin DD(E) TRITC-Tn6 fluorescence polarization displacement; inhibition, % at 8.3 µM; actives 0.21% (n = 370,000);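 active = inhibition above a per-campaign cutoff: mean of compounds within control limits plus 3 SD, cut at about 15% in these data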;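 also: 0% = median of all compound wells on the plate and 100% = blocking peptide control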
Starred values were filed as active, the others as inactive; / = not tested or not shown. Compounds with a hit are over-represented: about 0.9% of the library has one in this group of screens.

SMILES	MT1-MMP act inh	SKN-1 block	Tn7 DDE FP	DAGLB inhibitor	PolyA inhibitor	DDE Tn6 FP inh
O=c1ccn(Cc2ccccc2)c(SCc2ccccc2)n1	5	0	-5	-2	/	5
CN(N=Nc1cccc([N+](=O)[O-])c1)c1ccccc1	1	48*	2	-11	-6	5
COc1ccc2c(c1O)Cc1ccccc1C2=O	35*	7	/	3	7	/
Cc1ccc2nc(Nc3nc(CSc4nnnn4-c4ccccc4)cc(=O)[nH]3)nc(C)c2c1	-1	35*	2	0	21	6
COc1cccc2c1C(=N)c1c(O)c3c(c(O)c1C2=O)CC(O)(C(C)=O)CC3OC1CC(N)C(O)C(C)O1 (centres undefined)	70	84	/	13	/	/
COc1ccc(/C=N/NC(=O)c2ccc(COc3ccccc3Cl)o2)cc1	1	38*	3	0	-8	-3
Cc1oc(-c2cccc(Cl)c2)nc1CN(C)C1CCOC1 (centres undefined)	-1	12	-2	-1	-10	-7
CCCNCc1cc(Cl)c(OCC)c(Cl)c1	/	42*	-5	-1	-11	1
CCCCC(=O)/C=C/n1c(=S)oc2ccccc21	-3	39*	-5	-9	31	-5
CC(C)OCCCNC(=O)Cn1ncc2c(=O)oc3ccccc3c21	-1	3	4	-2	14	4
COC(=O)c1cc(Br)c(=O)n(CCN2CCCCC2)c1	8	2	-4	1	14	-3
O=c1[nH]ncn2cccc12	-4	46*	2	0	-9	-3
Fc1ccccc1-c1nc(-c2ccc(Br)o2)no1	-2	72*	4	-12	-5	-14
O=c1c(/C=N/Nc2ccccc2)c(Sc2nnnn2-c2ccccc2)nc2ccccn12	-150	36*	0	-3	/	-7
Cc1cc(O)ccc1Nc1cc(-c2cccc(N(C)C)c2)ncn1	3	19	2	/	/	-1
c1ccc(OC2CCN(c3ncnc4sccc34)CC2)cc1	/	/	-3	/	/	1
Fc1ccc(-c2csc(Nc3ccccn3)n2)c(F)c1	-1	60*	-2	-4	25	4
Fc1ccc(-n2nnc(-c3nccs3)n2)cc1	4	71*	8	-2	17	-6
CCOC(=O)c1c(C)oc2c1c(C=NC1CCS(=O)(=O)C1)c(O)c1ccccc12 (centres undefined)	3	4	9	0	-4	1
CCOc1ccc(NC(=O)c2cc(-c3ccc(Cl)cc3)nc3ccccc23)cc1	/	/	2	/	/	-1
Nc1c(C(=O)Nc2ccc(F)cc2)sc2nc(-c3ccco3)ccc12	-14	45*	-2	8	-8	-3
CCOC(=O)Cc1csc(NC(=O)CSc2nnc(-c3ccncc3)o2)n1	2	-2	-7	/	3	3
COc1ccccc1NC(=O)CSc1nnc(-c2ccncc2)o1	-2	40*	-5	4	10	-6
O=C1c2ccccc2C(=O)c2c([N+](=O)[O-])ccc(O)c21	59	37*	3	0	/	-5
CCN(CC)c1ccc(NC(=O)CSc2nc3ccccc3c(=O)n2-c2ccc(C)cc2)cc1	/	/	0	/	/	4
SMILES	MT1-MMP act inh	SKN-1 block	Tn7 DDE FP	DAGLB inhibitor	PolyA inhibitor	DDE Tn6 FP inh
O=C(CCc1ccccc1)N[C@H]1[C@@H](OC(=O)c2ccco2)CCC[C@@]12C(=O)N(Cc1ccccc1)c1ccccc12	/	/	-5	/	/	8
COc1ccccc1CN1CCN(Cc2ccco2)CC1	0	14	3	-1	6	8
C=CCNc1nc(-c2ccc([N+](=O)[O-])cc2)cs1	9	51*	-3	3	2	0
O=C(COC(=O)/C=C/c1cccs1)NC(c1ccccc1)c1ccccc1	0	17	2	0	150*	4
C/C=C/c1ccc([C@@H]2[C@H](CO)N(S(C)(=O)=O)[C@H]2CN(C)C(=O)CC)cc1	/	/	-9	/	/	4
COC(=O)C1CN(CCO)CCS(=O)(=O)N1Cc1cn(Cc2ccccc2Br)nn1 (centres undefined)	/	/	1	/	/	-7
Cc1ccccc1S(=O)(=O)N1CCC(c2nc3ccccc3o2)CC1	/	/	-2	/	/	-3
Cc1c(C#N)c(O)[nH]c(=O)c1N=Nc1ccc(S(N)(=O)=O)cc1	5	38*	-2	3	-9	-9
O=C(N1CCOCC1)N1CC[C@H]2[C@H](CCCN2Cc2cc(F)cc(F)c2)C1	/	/	-4	/	/	6
Cn1nccc1C(=O)N1CCC(Cc2ccccc2)CC1	0	38*	0	-3	17	-4
CN(C)C1CN(Cc2cn(Cc3cccc(Cl)c3)nn2)S(=O)(=O)C1 (centres undefined)	5	15	-4	/	/	8
Cc1oc(-c2ccc(-c3ccccc3)cc2)nc1CN(C)C1CCOC1 (centres undefined)	1	65*	0	-2	-4	-3
Cc1ccccc1N1CCN(CCCN2C(=O)CC(=C(c3ccccc3)c3ccccc3)C2=O)CC1	3	4	-3	-13	-2	0
O=C(c1cccs1)N1CCN(c2ccccc2)CC1	0	-2	-6	-1	27	-5
O=[N+]([O-])c1ccc(OCCCOc2cccc3cccnc23)cc1	1	18	7	-3	-7	1
O=C(NC1=NC2(C=C3CCCCC3n3c(=O)n(-c4ccccc4)c(=O)n32)CN1CC1CC1)c1ccccc1 (centres undefined)	/	/	-2	/	/	-4
C#CCSc1nnc(-c2cccc3ccccc23)o1	6	82*	2	-8	-23	2
CC(C)(C)c1ccc(-c2noc(CCC(=O)NC3CC3)n2)cc1	/	/	2	/	/	0
CN1/C(=C\C(=O)COC(=O)CNC(=O)c2ccc3ccccc3c2)C(C)(C)c2ccccc21	12	40*	3	-5	23	-4
COC(=O)CN1CCN(C(=O)c2csc(N3CCOCC3)n2)CC1	/	/	-4	/	/	-1
C#CCN1CC(N(C)CCOC(=O)CSc2ccccc2)CS1(=O)=O (centres undefined)	/	/	4	/	/	5
COc1ccc(Nc2nc(C(=O)NCCCN3CCOCC3)cs2)cc1	-14	33*	4	2	22	3
